According to ChEMBL document CHEMBL1134337, “Behavioral approach to nondyskinetic dopamine antagonists: identification of seroquel” (J Med Chem, 2001):

Experiments:
Mus musculus [1] = test: Antagonism of apomorphine induced climbing was determined in female swiss -Webster mice after (ip) administration of 40 mg/kg; format: functional
In short: (§1)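 Female Swiss-Webster mice (about 20 g) were fasted about 24 h, then given test compound or vehicle ip or po (N = 20 per group). Vehicle was 0.5% w/w hydroxypropylmethylcellulose with 0.1% w/w Tween 80 in water. After 30 min, mice received apomorphine HCl 1.25 mg/kg sc. At 13 min, each mouse was watched for 1 min; score was mean of highest and lowest rung of 27. Groups were compared with vehicle by Student's t-test.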

Mus musculus [2] = test: Antagonism of apomorphine induced climbing was determined in female swiss -Webster mice after (ip) administration of 80 mg/kg; format: functional; in short: as §1
[3] = molecular target: D(2) dopamine receptor (Rattus norvegicus) (UniProt P61169); test: Binding affinity at dopamine receptor D2 from rat by spiropiperidone displacement.
D(2) dopamine receptor (Rattus norvegicus), sequence (P61169 whole entry): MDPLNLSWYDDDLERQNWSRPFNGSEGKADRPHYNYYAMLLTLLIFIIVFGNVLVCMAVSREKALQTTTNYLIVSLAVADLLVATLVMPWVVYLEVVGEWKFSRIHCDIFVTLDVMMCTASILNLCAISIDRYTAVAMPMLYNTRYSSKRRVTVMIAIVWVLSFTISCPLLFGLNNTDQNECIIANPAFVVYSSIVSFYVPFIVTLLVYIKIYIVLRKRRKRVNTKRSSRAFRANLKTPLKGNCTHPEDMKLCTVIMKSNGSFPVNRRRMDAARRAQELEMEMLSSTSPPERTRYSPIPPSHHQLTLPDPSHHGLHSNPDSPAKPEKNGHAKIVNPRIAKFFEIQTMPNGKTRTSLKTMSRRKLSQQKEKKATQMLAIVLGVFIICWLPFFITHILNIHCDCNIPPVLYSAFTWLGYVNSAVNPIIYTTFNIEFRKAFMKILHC
In short: (§2)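 D2 receptor binding was read as % displacement of spiropiperidone, with test compound at 1000 nM unless stated otherwise. IC50 values used at least five concentrations per compound in triplicate. Each value is the mean of two replicate experiments differing by 5% or less.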

Mus musculus [4] = test: Antagonism of apomorphine induced swimming was determined in female swiss -Webster mice after (ip) administration of 80 mg/kg; format: functional
D(2) dopamine receptor = D(2) dopamine receptor (Rattus norvegicus, UniProt P61169); test: Inhibition of spiropiperidone binding at dopamine receptor D2 of rat.
D(2) dopamine receptor, sequence (P61169 whole entry): as above

Mus musculus [5] = test: Antagonism of apomorphine induced swimming was determined in female swiss -Webster mice after (ip) administration of 20 mg/kg; format: functional
Mus musculus [6] = test: Antagonism of apomorphine induced swimming was determined in female swiss -Webster mice after (ip) administration of 40 mg/kg; format: functional
Mus musculus [7] = test: Antagonism of apomorphine induced climbing was determined in female swiss -Webster mice after (ip) administration of 20 mg/kg; format: functional; in short: as §1
[8] = Number of animals showing dyskinesias was determined in haloperidol sensitized cebus monkey after (po) administration of 40 mg/kg; format: functional
In short: (§3)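 Adult female and male Cebus monkeys sensitized with oral haloperidol 1 mg/kg once per week until dyskinetic reactions occurred. Test drug given orally (2 mL/kg) in 0.5% w/w hydroxypropylmethylcellulose with 0.1% w/w Tween 80 in distilled water, at least 2 weeks between treatments. Two observers watched continuously for 6-7 h, recording reaction type and severity every 30 min. Score is monkeys with dyskinesias/monkeys tested.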

Mus musculus [9] = test: Antagonism of apomorphine induced climbing was determined in female swiss -Webster mice after (ip) administration of 10 mg/kg; format: functional; in short: as §1
Mus musculus [10] = test: Antagonism of apomorphine induced swimming was determined in female swiss -Webster mice after (ip) administration of 10 mg/kg; format: functional
Mus musculus [11] = test: Antagonism of apomorphine induced climbing was determined in female swiss -Webster mice after (ip) administration of 2.5 mg/kg; format: functional; in short: as §1
Mus musculus [12] = test: Antagonism of apomorphine induced swimming was determined in female swiss -Webster mice after (ip) administration of 5 mg/kg; format: functional
Mus musculus [13] = test: Antagonism of apomorphine induced swimming was determined in female swiss -Webster mice after (ip) administration of 2.5 mg/kg; format: functional
Mus musculus [14] = test: Antagonism of apomorphine induced climbing was determined in female swiss -Webster mice after (ip) administration of 5 mg/kg; format: functional; in short: as §1
[15] = Number of animals showing dyskinesias was determined in haloperidol sensitized 13 cebus monkeys after (po) administration of 10 mg/kg; format: functional
In short: (§4)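 Adult male and female Cebus monkeys sensitized with haloperidol 1 mg/kg po weekly until dyskinetic reactions appeared. Drug given orally (2 mL/kg) in 0.5% w/w hydroxypropylmethylcellulose with 0.1% w/w Tween 80, at least 2 weeks between treatments. Two observers watched continuously for 6–7 h, logging reaction type and severity every 30 min. Score is the number of monkeys with dyskinesias over the number tested.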

Mus musculus [16] = test: Antagonism of apomorphine induced swimming was determined in female swiss -Wbster mice after (po) administration of 40 mg/kg; format: functional
Mus musculus [17] = test: Antagonism of apomorphine induced climbing was determined in female swiss -Wbster mice after (ip) administration of 20 mg/kg; format: functional; in short: as §1
Mus musculus [18] = test: Antagonism of apomorphine induced climbing was determined in female swiss -Wbster mice after (ip) administration of 80 mg/kg; format: functional; in short: as §1
[19] = Number of animals showing dyskinesias was determined in haloperidol sensitized 13 cebus monkeys after (po) administration of 20 mg/kg; format: functional; in short: as §4
Mus musculus [20] = test: Antagonism of apomorphine induced swimming was determined in female swiss -Wbster mice after (po) administration of 80 mg/kg; format: functional
[21] = Number of animals showing dyskinesias was determined in haloperidol sensitized 4 cebus monkeys after (po) administration of 40 mg/kg; format: functional; in short: as §3
Mus musculus [22] = test: Antagonism of apomorphine induced climbing was determined in female swiss -Wbster mice after (ip) administration of 40 mg/kg; format: functional; in short: as §1
Mus musculus [23] = test: Antagonism of apomorphine induced climbing was determined in female swiss -Wbster mice after (po) administration of 20 mg/kg; format: functional; in short: as §1
Mus musculus [24] = test: Antagonism of apomorphine induced swimming was determined in female swiss -Wbster mice after (po) administration of 10 mg/kg; format: functional
Mus musculus [25] = test: Antagonism of apomorphine induced climbing was determined in female swiss -Wbster mice after (po) administration of 80 mg/kg; format: functional; in short: as §1
Mus musculus [26] = test: Antagonism of apomorphine induced climbing was determined in female swiss -Wbster mice after (po) administration of 40 mg/kg; format: functional; in short: as §1
Mus musculus [27] = test: Antagonism of apomorphine induced swimming was determined in female swiss -Wbster mice after (po) administration of 20 mg/kg; format: functional
[28] = molecular target: D(2) dopamine receptor (Rattus norvegicus) (UniProt P61169); test: Inhibitory activity for the displacement of spiropiperidone (1000 nM) from dopamine D2 receptor of rat; in short: as §2
Mus musculus [29] = test: Antagonism of apomorphine induced swimming was determined in female swiss -Wbster mice after (ip) administration of 40 mg/kg; format: functional
Mus musculus [30] = test: Antagonism of apomorphine induced swimming was determined in female swiss -Wbster mice after (ip) administration of 80 mg/kg; format: functional
Mus musculus [31] = test: Antagonism of apomorphine induced climbing was determined in female swiss -Wbster mice after (ip) administration of 10 mg/kg; format: functional; in short: as §1
[32] = Number of animals showing dyskinesias was determined in haloperidol sensitized 12 cebus monkeys after (po) administration of 80 mg/kg; format: functional; in short: as §3
[33] = Number of animals showing dyskinesias was determined in haloperidol sensitized 2 cebus monkeys after (po) administration of 20 mg/kg; format: functional; in short: as §3
Mus musculus [34] = test: Antagonism of apomorphine induced swimming was determined in female swiss -Wbster mice after (po) administration of 5 mg/kg; format: functional
[35] = Number of animals showing dyskinesias was determined in haloperidol sensitized 3 cebus monkeys after (po) administration of 80 mg/kg; format: functional; settings: dose 10 mg/kg; in the assay text read “10 mg/kg” for “80 mg/kg”; in short: as §3
Mus musculus [36] = test: Antagonism of apomorphine induced swimming was determined in female swiss -Wbster mice after (po) administration of 2.5 mg/kg; format: functional

Work on CN1CCN(C2=Nc3cc(Cl)ccc3Cc3ccccc32)CC1 yielded an Activity (Mus musculus [1]) of 24, an Activity (Mus musculus [2]) of 25 and a % displacement of spiropiperidone [3] of 40%.

With OCCOCCOCCN1CCN(C2=Nc3ccccc3Sc3ccccc32)CC1 the Activity (Mus musculus [4]) was <12, the Activity (Mus musculus [1]) was 14 and the Activity (Mus musculus [2]) was <3. The IC50 (D(2) dopamine receptor) was 1390 nM, the Activity (Mus musculus [5]) was 2 and the Activity (Mus musculus [6]) was <3. It also gave an Activity (Mus musculus [7]) of 20.

Compound c1ccc2c(c1)N=C(N1CCN(CC3COCCO3)CC1)c1ccccc1S2 (configuration not stated) has a No of monkeys [8] of 2, an Activity (Mus musculus [1]) of 2 and an Activity (Mus musculus [9]) of 1. It also gave an Activity (Mus musculus [5]) of 20, a % displacement of spiropiperidone [3] of 50% and an Activity (Mus musculus [6]) of 30. For the same compound, the Activity (Mus musculus [10]) was 20, the Activity (Mus musculus [11]) was 14 and the Activity (Mus musculus [12]) was 13. The Activity (Mus musculus [13]) was 8, the Activity (Mus musculus [7]) was 0 and the Activity (Mus musculus [14]) was 6.

Work on OCCOCCN1CCN(C2=Nc3ccccc3Sc3ccccc32)CC1 [QUETIAPINE] yielded a No of monkeys [15] of 1, an Activity (Mus musculus [16]) of 11 and an Activity (Mus musculus [17]) of 15. The Activity (Mus musculus [18]) was 0, the No of monkeys [19] was 2 and the Activity (Mus musculus [20]) was 18. It also gave a No of monkeys [21] of 0, an Activity (Mus musculus [22]) of 2 and an Activity (Mus musculus [23]) of 18. For the same compound, the Activity (Mus musculus [24]) was 3, the Activity (Mus musculus [25]) was 8 and the Activity (Mus musculus [26]) was 14. It also gave an Activity (Mus musculus [27]) of 3.

COCC(COC)N1CCN(C2=Nc3ccccc3Sc3ccccc32)CC1 gave an Activity (Mus musculus [4]) of 0, an inhibition [28] of 4% and an Activity (Mus musculus [2]) of 19.

CN1CCN(C2=Nc3cc(Cl)ccc3Sc3ccccc32)CC1 [ISOCLOTHIAPINE] gave an Activity (Mus musculus [2]) of 18 and a % displacement of spiropiperidone [3] of 46%.

OCCOCCN1CCN(C2=Nc3ccccc3Oc3ccccc32)CC1 showed an Activity (Mus musculus [18]) of 11, a % displacement of spiropiperidone [3] of 16% and an Activity (Mus musculus [22]) of 17. For the same compound, the Activity (Mus musculus [29]) was 1 and the Activity (Mus musculus [30]) was 8.

[O-][S+]1c2ccccc2N=C(N2CCN(CCOCCO)CC2)c2ccccc21 (configuration not stated) [SULFOXIDE METABOLITE] gave an Activity (Mus musculus [4]) of 0 and an Activity (Mus musculus [2]) of 23.

OCCOCCN1CCN(C2=Nc3cc(Cl)ccc3Sc3ccccc32)CC1 gave an Activity (Mus musculus [16]) of 1, an Activity (Mus musculus [17]) of 12 and an Activity (Mus musculus [18]) of 0. The Activity (Mus musculus [20]) was 1, the Activity (Mus musculus [31]) was 20 and the % displacement of spiropiperidone [3] was 58%. For the same compound, the No of monkeys [21] was 0, the Activity (Mus musculus [22]) was 8 and the Activity (Mus musculus [23]) was 25. It also gave a No of monkeys [32] of 0, an Activity (Mus musculus [25]) of 16 and an Activity (Mus musculus [26]) of 24. It also gave an Activity (Mus musculus [27]) of 1 and a No of monkeys [33] of 0.

For COCC(CO)N1CCN(C2=Nc3ccccc3Sc3ccccc32)CC1 (configuration not stated), the Activity (Mus musculus [4]) was 0, the Activity (Mus musculus [2]) was 21 and the IC50 (D(2) dopamine receptor) was 1640 nM.

In the case of OCCOCCN1CCN(C2=Nc3cc(O)ccc3Sc3ccccc32)CC1, the Activity (Mus musculus [18]) is reported as 24, the % displacement of spiropiperidone [3] is reported as 24% and the Activity (Mus musculus [30]) is reported as 0.

In the case of CN1CCN(C2=Nc3ccc(O)cc3Sc3ccccc32)CC1, the Activity (Mus musculus [34]) is reported as 10, the Activity (Mus musculus [9]) is reported as 1 and the IC50 (D(2) dopamine receptor) is reported as 49 nM. For the same compound, the Activity (Mus musculus [24]) was 34, the Activity (Mus musculus [11]) was 18 and the No of monkeys [35] was 3. The Activity (Mus musculus [7]) was 1, the Activity (Mus musculus [36]) was 3 and the Activity (Mus musculus [14]) was 13. The Activity (Mus musculus [27]) was 32.
